A word on the IC50: it is the concentration needed to halve the response being measured.

This is an account of results in ChEMBL document CHEMBL3580607, “Anti-parasitic Guanidine and Pyrimidine Alkaloids from the Marine Sponge Monanchora arbuscula” (J Nat Prod, 2015).

Structures are written as SMILES. Values after ≈ are worked out from the molar mass of the structure shown. Active and inactive are the calls of the source. No cut-off for these calls is given here.

Data set [1] concerns Trypanosoma brucei brucei. Nature of the data set: Antitrypanosomal activity against Trypanosoma brucei brucei GUTat 3.1 after 72 hrs by Alamar blue assay. The note with it: GUTat 3.1, 72 h. In kind it is functional, organism-based.
Data set [2] concerns Leishmania donovani. Kind of data set: Antileishmanial activity against promastigote stage Leishmania donovani assessed as growth inhibition after 72 hrs by Alamar blue assay. In kind it is functional, organism-based. For orientation: The colour change of resazurin is a common sign of viable cells or microbes.
For data set [3], the system named is LLC-MK2. Nature of the data set: Cytotoxicity against rhesus monkey LLC-MK2 cells assessed as inhibition of cell viability after 48 hrs by MTT assay. The class given is cell-based. As to conditions: Macaca mulatta, LLC-MK2, 48 h. The procedure, abridged:
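LLC-MK2 rhesus monkey kidney cells seeded at 4 × 10^4 per well, exposed to alkaloids at up to 200 μM for 48 h; viability by MTT. IC50 from sigmoidal dose–response fits with 95% CI, replicates from at least two independent assays.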
In general terms: Formazan colour is commonly taken as a measure of viable cells.

In data set [4] the test system is Trypanosoma cruzi. Kind of data set: Antitrypanosomal activity against trypomastigote stage of Trypanosoma cruzi Y assessed as inhibition of cell viability after 24 hrs by MTT assay. In kind it is functional, organism-based. Put shortly:
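T. cruzi Y-strain trypomastigotes incubated with alkaloids for 24 h; viability by MTT. Benznidazole as standard drug control. IC50 from sigmoidal dose–response curves, mean and standard deviation of replicates from at least two independent assays, 95% CI.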

The subject of data set [5] is Leishmania infantum. Nature of the data set: Antileishmanial activity against promastigote stage of Leishmania infantum MHOM/BR/1972/LD assessed as reduction of cell viability after 48 hrs by MTT assay. The class given is functional, organism-based. Put shortly:
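L. infantum promastigotes exposed to alkaloids dissolved in DMSO, diluted in M-199 medium, highest concentration 156 μM, with internal controls; viability read by MTT after 48 h incubation. IC50 from sigmoidal dose–response curves, mean and standard deviation of replicates from at least two independent assays, with 95% CI.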

Data set [6] relates to Leishmania infantum. Nature of the data set: Antileishmanial activity against intracellular amastigote stage of Leishmania infantum MHOM/BR/1972/LD infected in BALB/c mouse peritoneal macrophages assessed as reduction of parasite burden after 120 hrs by Giemsa staining assay. The class given is functional, organism-based. The procedure, abridged: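 Peritoneal macrophages from BALB/c mice (collected in RPMI-1640 with 10% FBS, 37 °C, 5% CO2) infected with L. infantum amastigotes from spleens of infected hamsters, at a 1:10 macrophage:amastigote ratio. Compound exposure for 120 h, then Giemsa staining; infected macrophages counted out of 500 cells. Miltefosine as standard drug control.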

The subject of data set [7] is Leishmania infantum. Nature of the data set: Leishmanicidal activity against promastigote stage of Leishmania infantum MHOM/BR/1972/LD assessed as reduction of mitochondrial membrane potential at 2 uM measured after 60 mins by MitoTracker Red CM-H2XROS dye-based fluorimetric microplate reader analysis relative to control. In kind it is functional. More on the design: scale not given: the % may be the effect or the level left. The procedure, abridged: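 L. infantum promastigotes at 2 × 10^6/well exposed to 2 μM compound for 60 min, then MitoTracker Red CM-H2XROS (500 nM) added; fluorescence at excitation 540 nm / emission 595 nm. Controls: DMSO, compound alone, untreated parasites, medium without cells.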

Data set [8] relates to Leishmania infantum. Nature of the data set: Antileishmanial activity against promastigote stage of Leishmania infantum MHOM/BR/1972/LD assessed as increase in membrane permeability at 2 uM measured at 60 mins by SYTOX green staining-based fluorimetric microplate reader analysis.
Data set [9] is described as follows: Selectivity index, ratio of IC50 for rhesus monkey LLC-MK2 cells to IC50 for trypomastigote stage of Trypanosoma cruzi Y. As to conditions: read-out: Ratio IC50. The class given is toxicity, cell-based. The procedure, abridged: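 The ratio divides the LLC-MK2 IC50 by the T. cruzi trypomastigote IC50. LLC-MK2 cells were seeded at 4 × 10^4/well, given compound up to 200 μM for 48 h, and read by MTT. Y-strain trypomastigotes were exposed for 24 h, with MTT read-out. IC50s come from sigmoidal dose–response fits (95% CI), using replicates from at least two independent assays.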

Data set [10] concerns Trypanosoma cruzi. Nature of the data set: Potency index, ratio of benznidazole IC50 to compound IC50 for trypomastigote stage of Trypanosoma cruzi Y. The class given is functional.
For data set [11], the system named is Leishmania infantum. Nature of the data set: Leishmanicidal activity against promastigote stage of Leishmania infantum MHOM/BR/1972/LD assessed as increase in reactive oxygen species production at 2 uM measured after 60 mins by H2DCf-DA probe-based fluorimetric microplate reader analysis relative to control. In kind it is functional. The procedure, abridged: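 Promastigotes (2 × 10^6/well) given 2 μM compound for 60 min, then H2DCf-DA (5 μM) for 15 min; fluorescence at 485/520 nm. Oligomycin (20 μM) as positive control; data normalized with oligomycin-treated parasites as 100% and untreated as 0%.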

Data set [12] concerns Leishmania donovani. Nature of the data set: Antileishmanial activity against Leishmania donovani. In kind it is functional, organism-based.
Data set [13] can be described thus: Cytotoxicity against human MCF10A cells. In kind it is cell-based. As to conditions: mcf-10a.
In data set [14] the test system is HeLa. Kind of data set: Cytotoxicity against human HeLa cells. In kind it is functional, cell-based.
The subject of data set [15] is MCF7. Nature of the data set: Cytotoxicity against human MCF7 cells. In kind it is functional, cell-based.
In data set [16] the test system is A549. Nature of the data set: Cytotoxicity against human A549 cells. The class given is functional, cell-based.

`CC/C=C/CCC[C@@H]1C[C@@H]2CC[C@@H]3C[C@@H](CCCCCCC)NC(=[N+]32)N1.O=C([O-])C(F)(F)F` returned an IC50 in data set [1] of 0.24 µg/mL.
`CCCCCCC[C@H]1C[C@H]2CCC3=C(C(=O)OCCCCNC(=N)N)C(CCCCC)N=C(N1)N32` (stereo partly specified): in [2], the IC50 was 5.5 µg/mL (≈ 11.3 µM).
`CCCCCCCCC[C@@H]1C[C@@H]2CC[C@H]3[C@@H](C(=O)OCCCCNC(=N)N)[C@@H](C)N=C(N1)N23`: the results for the IC50 in [3], in data set [4] and in data set [5] were 130 µM, 64 µM and 2 µM, respectively. For the same molecule, the result in data set [6] was inactive.
As for `CCCCCCCCCCCCCCCCOP(=O)([O-])OCC[N+](C)(C)C` [MILTEFOSINE], the IC50 in data set [3] turned out to be 122 µM; in [5], 16 µM.
`CCC1C=CCC[C@@]2(C[C@@H]3CC[C@@H]4[C@H](C(=O)OCCCCCCCCCCCCCCCC(=O)N(CCCN)C[C@@H](O)CCN)[C@]5(CCC[C@@H](C)O5)NC(=N2)N34)O1` (stereo partly specified): in data set [2], the IC50 came to 6.8 µg/mL (≈ 8.49 µM).
In turn, `CCCCC[C@@H]1C[C@H]2CC[C@H]3C[C@@H](CCCCC)NC(=[N+]23)N1.O=C([O-])C(F)(F)F` registered an IC50 in data set [1] of 0.24 µg/mL.
As for `O=C(Cn1ccnc1[N+](=O)[O-])NCc1ccccc1` [BENZNIDAZOLE], the IC50 came to 477 µM in [3] and 441 µM in data set [4].
As to `CCCCCCCCC[C@@H]1C[C@@H]2CC[C@H]3[C@@H](C(=O)OC(C)CCCCCCC[C@@H]4C[C@@H]5CC[C@@H]6C[C@H](C)NC(=N4)N65)[C@@H](C)N=C(N1)N23` (stereo partly specified) [BATZELLADINE L], the IC50 in [3] came out at 22 µM; in data set [4], 2 µM; in data set [2], 1.9 µg/mL (≈ 2.91 µM); in data set [5], 2 µM. The Activity stood at 35% in data set [7] and 43% in data set [8]. Moreover, in data set [9], the selectivity ratio was 7. For the same molecule, the “Ratio IC50” value in [10] came out at 54. Further, in data set [6], the result was inactive.
On to `CCCCCCC[C@@H]1C[C@@H]2CC[C@H]3[C@@H](C(=O)O[C@H](C)CCCCCCC[C@@H]4C[C@@H]5CC[C@@H]6C[C@H](C)N=C(N4)N65)[C@@H](C)N=C(N1)N23`, for which the IC50 in data set [3] is 10 µM; in [4] it was 5 µM; in [5], 4 µM. For the same molecule, in [10], the “Ratio IC50” value worked out at 54. For the same molecule, the result in data set [6] was inactive.
Regarding `CCCCCCC[C@@H]1C[C@@H]2CCC3=C(C(=O)OCCCCCCC[C@@H]4C[C@@H]5CC[C@@H]6C[C@H](C)NC(=N4)N65)C(C)N=C(N1)N32` (stereo partly specified), the IC50 in data set [2] was found to be 8.5 µg/mL (≈ 14.3 µM).
On to `CCCCCCCC[C@@H]1C[C@@H]2CC[C@H]3[C@@H](C(=O)OC(C)CCCCCCC[C@@H]4C[C@@H]5CC[C@@H]6C[C@H](C)NC(=N4)N65)[C@@H](C)N=C(N1)N23` (stereo partly specified) [NORBATZELLADINE L], for which the IC50 was 85 µM in data set [3], 7 µM in data set [4] and 2 µM in [5]. The Activity in [11] was 65%; in [7], 30%; in [8], 82%. For the same molecule, the selectivity ratio in [9] worked out at 12. Further, the “Ratio IC50” value in data set [10] was found to be 54. Also, the outcome in data set [6] was inactive.
As for `CCCC[C@H]1c2nc(=N)[nH]c3c2[C@H](CC3)C[C@@H]1C`, it took 17 µg/mL (≈ 69.3 µM) to reach half-maximal inhibition in data set [12] (IC50).
As for `CCCCCCCCCc1cc2n(c(=N)n1)CCC2`, the IC50 in [3] was determined as 26 µM; in data set [4] it was 8 µM; in data set [5] it was 2 µM. Besides, in data set [13], the Activity entry was “Non-toxic”. Further, the outcome in [14], in data set [15], in data set [16] and in data set [6] was inactive. Further, in [10], the “Ratio IC50” value is 54.
